Results published in paper PMC3223964 (ACS chemical neuroscience, 2011).
Several values for one entry are separate records, joined by “and”; a condition that tells them apart may be missing. Equal values may be shown once.

What was measured:
[1] = target: T1, KCNQ2 channels (Homo sapiens, UniProt O43526); test: Thallium-based fluorescence; type: cell-based; settings: 10-point CRC
How it was run: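 Thallium influx read with FluxOR dye. Cells were plated at 6500/well on poly-D-lysine, cultured overnight at 37 °C and 5% CO2, and dye-loaded 90 min at room temperature in the dark. Assay buffer was HBSS with 5.8 mM K+, with 20 min compound preincubation. Stimulus brought final K+ to 15.8 mM and Tl+ to 5 mM. Reading was at 1 Hz for 10 s baseline plus 110 s; ΔF/F0 over 120 s was normalized to activator and buffer controls.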

[2] = target: T1, KCNQ2 channels; test: IonWorks automated electrophysiology; type: cell-based; settings: IW EC50, KCNQ2 (enhancement of KCNQ2 currents), -10 mV step potential
How it was run: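 Perforated-patch population clamp (IonWorks Quattro) on CHO cells stably expressing KCNQ2. Cells were freshly detached and seeded at 7000 cells/well in HEPES/glucose saline at pH 7.4, then perforated with 50 μg/mL amphotericin B in KCl/K-gluconate internal solution at pH 7.2. Steady-state current at the end of a 2000 ms depolarizing step was read before and after 3 min compound, as % change per well. Dosing was 8 points, 3-fold from 30 μM, in quadruplicate. Conductance was current divided by driving force; ΔV1/2 came from the same cells.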

[3] = target: T2, KCNQ1 (Homo sapiens, UniProt P51787); test: Tl+ flux assay, KCNQ1; type: cell-based
[4] = target: T3, KCNQ1/KCNE1 (Homo sapiens, UniProt P51787); test: Tl+ flux assay, KCNQ1/E1; type: cell-based
[5] = target: KCNQ3 (Homo sapiens, UniProt O43525); test: Tl+ flux assay, KCNQ3; type: cell-based
[6] = target: T4, KCNQ4 (Homo sapiens, UniProt P56696); test: Tl+ flux assay, KCNQ4; type: cell-based; settings: versus KCNQ2, Tl+ flux assay
[7] = target: KCNQ5 (Homo sapiens, UniProt Q9NR82); test: Tl+ flux assay, KCNQ5; type: cell-based
[8] = target: T5, Kir2.1 (Homo sapiens, UniProt P63252); test: Tl+ flux assay, Kir2.1; type: cell-based
T5 sequence (P63252 1-427): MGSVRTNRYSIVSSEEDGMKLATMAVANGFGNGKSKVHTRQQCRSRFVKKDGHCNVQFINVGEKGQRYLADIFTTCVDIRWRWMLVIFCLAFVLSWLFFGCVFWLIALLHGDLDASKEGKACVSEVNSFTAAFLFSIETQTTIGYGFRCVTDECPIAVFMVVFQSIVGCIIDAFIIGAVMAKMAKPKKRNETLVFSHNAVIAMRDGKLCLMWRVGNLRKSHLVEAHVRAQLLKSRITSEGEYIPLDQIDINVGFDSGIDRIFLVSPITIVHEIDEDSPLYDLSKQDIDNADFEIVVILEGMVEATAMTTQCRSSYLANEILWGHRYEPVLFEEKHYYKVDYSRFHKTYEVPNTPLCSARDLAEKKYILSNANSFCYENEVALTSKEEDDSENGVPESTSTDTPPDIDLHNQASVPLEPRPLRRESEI

[9] = target: T2, KCNQ1; test: IonWorks automated electrophysiology, KCNQ1; type: cell-based
How it was run: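 KCNQ1 cells in IonWorks perforated-patch mode (50 μg/mL amphotericin B), with extracellular saline at pH 7.4. Cells were depolarized to +40 mV from the holding potential, and current was measured during the +40 mV step before and 3 min after compound. No liquid junction correction was applied; sampling was 0.625 kHz. EC50 came from 8-point, 3-fold dilutions from 30 μM, in quadruplicate.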

[10] = target: T3, KCNQ1/KCNE1; test: IonWorks automated electrophysiology, KCNQ1/KCNE1; type: cell-based
How it was run: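 KCNQ1/KCNE1 cells in IonWorks perforated patch (50 μg/mL amphotericin B) at pH 7.4 extracellular. The protocol was a 3000 ms depolarizing step to +40 mV, then a 500 ms hyperpolarizing step. Steady-state current at +40 mV was read before and after 3 min compound exposure. Concentration-response was 8 points, 3-fold from 30 μM, in quadruplicate; sampling was 0.625 kHz.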

[11] = target: KCNQ2/KCNQ3 (Homo sapiens, UniProt O43525+O43526); test: IonWorks automated electrophysiology, KCNQ2/KCNQ3; type: cell-based
How it was run: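 KCNQ2/KCNQ3-expressing cells on IonWorks population patch clamp, perforated with 50 μg/mL amphotericin B, extracellular pH 7.4 and internal pH 7.2. The KCNQ2 voltage protocol was used: a 2000 ms depolarizing step, with steady-state current read at step end before and 3 min after compound. Wells needed >100 pA current and >30 MΩ seal. Dosing was 8 points, 3-fold from 30 μM, in quadruplicate.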

[12] = target: T4, KCNQ4; test: IonWorks automated electrophysiology, KCNQ4; type: cell-based; settings: versus KCNQ2, IonWorks
[13] = target: hERG (Homo sapiens, UniProt Q12809); test: IonWorks automated electrophysiology, hERG; type: cell-based
[14] = target: T6, CYP1A2 (Homo sapiens, UniProt P05177); test: CYP450 inhibition, CYP1A2; type: in vitro ADME
T6 sequence (P05177 1-516): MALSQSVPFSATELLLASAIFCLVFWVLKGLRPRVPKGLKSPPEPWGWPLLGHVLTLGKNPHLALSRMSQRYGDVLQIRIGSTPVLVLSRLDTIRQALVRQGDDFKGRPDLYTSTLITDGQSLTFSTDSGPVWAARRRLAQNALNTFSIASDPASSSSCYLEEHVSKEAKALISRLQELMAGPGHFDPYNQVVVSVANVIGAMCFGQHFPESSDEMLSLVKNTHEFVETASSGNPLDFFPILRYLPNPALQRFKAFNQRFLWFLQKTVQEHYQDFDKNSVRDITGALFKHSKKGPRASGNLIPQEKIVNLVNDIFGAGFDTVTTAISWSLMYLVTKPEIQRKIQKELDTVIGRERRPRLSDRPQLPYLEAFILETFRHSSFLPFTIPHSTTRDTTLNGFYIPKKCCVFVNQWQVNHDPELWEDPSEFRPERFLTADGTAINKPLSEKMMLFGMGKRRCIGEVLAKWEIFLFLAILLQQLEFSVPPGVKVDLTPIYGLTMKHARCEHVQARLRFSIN

[15] = target: CYP2C9 (Homo sapiens, UniProt P11712); test: CYP450 inhibition, CYP2C9; type: in vitro ADME
[16] = target: CYP3A4 (Homo sapiens, UniProt P08684); test: CYP450 inhibition, CYP3A4; type: in vitro ADME
[17] = target: CYP2D6 (Homo sapiens, UniProt P10635); test: CYP450 inhibition, CYP2D6; type: in vitro ADME
[18] = Snapshot in vivo PK study, plasma and brain levels after IP administration; settings: 10 mg/kg
[19] = test system: 68 GPCRs, ion channels and transporters; test: Ricerca Lead Profiling Screen; type: binding; settings: 10 μM

Sequence of hERG (Q12809 whole entry): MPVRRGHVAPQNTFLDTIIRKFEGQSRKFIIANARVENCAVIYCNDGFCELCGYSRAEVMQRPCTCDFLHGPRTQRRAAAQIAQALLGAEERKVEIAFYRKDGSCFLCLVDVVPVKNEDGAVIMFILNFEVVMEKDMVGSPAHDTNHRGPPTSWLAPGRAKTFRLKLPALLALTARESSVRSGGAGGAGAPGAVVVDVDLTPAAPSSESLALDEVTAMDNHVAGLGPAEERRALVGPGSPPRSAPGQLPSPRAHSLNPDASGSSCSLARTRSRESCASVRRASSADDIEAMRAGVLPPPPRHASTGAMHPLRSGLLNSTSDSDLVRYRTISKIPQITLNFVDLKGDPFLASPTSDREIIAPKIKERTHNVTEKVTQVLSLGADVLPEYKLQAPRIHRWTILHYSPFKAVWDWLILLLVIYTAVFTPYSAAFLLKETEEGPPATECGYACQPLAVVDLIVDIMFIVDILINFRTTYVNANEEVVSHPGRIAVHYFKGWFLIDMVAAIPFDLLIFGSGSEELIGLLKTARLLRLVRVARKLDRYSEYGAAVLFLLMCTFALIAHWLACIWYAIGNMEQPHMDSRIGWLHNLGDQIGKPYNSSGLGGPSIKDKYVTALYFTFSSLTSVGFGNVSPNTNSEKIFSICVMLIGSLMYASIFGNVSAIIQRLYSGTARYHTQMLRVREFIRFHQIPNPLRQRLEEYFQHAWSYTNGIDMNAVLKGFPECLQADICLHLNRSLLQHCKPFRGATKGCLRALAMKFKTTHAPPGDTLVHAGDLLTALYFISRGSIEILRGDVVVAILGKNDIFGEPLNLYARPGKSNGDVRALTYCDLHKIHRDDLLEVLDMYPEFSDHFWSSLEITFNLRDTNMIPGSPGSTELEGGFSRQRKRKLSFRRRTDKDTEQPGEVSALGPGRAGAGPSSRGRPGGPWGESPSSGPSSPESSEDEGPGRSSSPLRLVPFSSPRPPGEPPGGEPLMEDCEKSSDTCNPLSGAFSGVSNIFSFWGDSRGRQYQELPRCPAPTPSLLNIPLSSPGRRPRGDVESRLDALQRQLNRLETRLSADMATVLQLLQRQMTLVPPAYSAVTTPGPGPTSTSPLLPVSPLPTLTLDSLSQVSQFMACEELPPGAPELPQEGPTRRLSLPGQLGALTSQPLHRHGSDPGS
Sequence of CYP2C9 (P11712 whole entry): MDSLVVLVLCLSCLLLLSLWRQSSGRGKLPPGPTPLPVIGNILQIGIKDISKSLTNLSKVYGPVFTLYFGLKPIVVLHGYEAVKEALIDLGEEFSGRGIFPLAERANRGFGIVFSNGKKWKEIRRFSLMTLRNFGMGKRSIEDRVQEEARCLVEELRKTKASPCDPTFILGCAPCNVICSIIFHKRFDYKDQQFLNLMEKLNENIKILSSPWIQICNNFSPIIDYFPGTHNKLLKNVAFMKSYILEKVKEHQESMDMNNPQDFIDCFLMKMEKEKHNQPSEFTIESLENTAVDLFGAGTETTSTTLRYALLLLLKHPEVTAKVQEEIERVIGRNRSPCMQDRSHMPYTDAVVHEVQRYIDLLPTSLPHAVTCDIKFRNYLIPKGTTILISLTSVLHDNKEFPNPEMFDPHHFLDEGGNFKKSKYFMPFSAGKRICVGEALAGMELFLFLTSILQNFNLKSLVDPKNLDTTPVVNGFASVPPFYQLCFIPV
Sequence of CYP2D6 (P10635 whole entry): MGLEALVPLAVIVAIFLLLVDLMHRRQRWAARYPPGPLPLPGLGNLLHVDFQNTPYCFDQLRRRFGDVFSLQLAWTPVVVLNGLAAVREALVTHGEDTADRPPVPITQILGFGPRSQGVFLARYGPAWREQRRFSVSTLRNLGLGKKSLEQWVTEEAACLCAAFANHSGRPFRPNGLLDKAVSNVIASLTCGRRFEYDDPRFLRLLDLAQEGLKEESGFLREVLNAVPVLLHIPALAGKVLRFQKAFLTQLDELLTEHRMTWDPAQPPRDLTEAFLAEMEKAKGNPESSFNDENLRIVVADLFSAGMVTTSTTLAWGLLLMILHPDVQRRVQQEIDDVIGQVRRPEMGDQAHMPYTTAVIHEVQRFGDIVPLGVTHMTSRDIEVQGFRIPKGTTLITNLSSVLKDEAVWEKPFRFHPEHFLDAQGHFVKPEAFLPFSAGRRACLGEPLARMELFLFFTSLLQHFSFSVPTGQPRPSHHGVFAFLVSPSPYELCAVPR
Sequence of CYP3A4 (P08684 whole entry): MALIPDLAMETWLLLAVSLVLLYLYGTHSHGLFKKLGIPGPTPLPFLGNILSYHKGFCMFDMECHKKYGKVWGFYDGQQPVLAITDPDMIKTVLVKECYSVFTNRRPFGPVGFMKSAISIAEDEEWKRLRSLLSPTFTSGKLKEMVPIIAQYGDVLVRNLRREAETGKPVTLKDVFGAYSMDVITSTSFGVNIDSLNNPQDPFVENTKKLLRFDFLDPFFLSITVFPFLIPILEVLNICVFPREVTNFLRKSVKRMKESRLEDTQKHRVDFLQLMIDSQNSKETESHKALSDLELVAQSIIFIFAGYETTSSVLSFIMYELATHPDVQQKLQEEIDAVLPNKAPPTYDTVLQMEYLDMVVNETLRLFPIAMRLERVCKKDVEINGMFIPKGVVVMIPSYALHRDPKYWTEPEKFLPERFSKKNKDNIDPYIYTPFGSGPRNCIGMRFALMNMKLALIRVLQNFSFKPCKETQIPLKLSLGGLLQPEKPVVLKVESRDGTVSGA

Cc1cc(C)c(NC(=O)C2CC3CCC2C3)c(C)c1 (stereo not drawn) [compound 1, N-Mesitylbicyclo[2.2.1]heptane-2-carboxamide]
maximal increase in Tl+ influx, KCNQ2 [1]: 56% | EC50 ([1]; Tl+ EC50, KCNQ2, fluorescent Tl+ influx assay): 0.359 µM and 0.36 µM | EC50 [2]: 0.23 µM | EC50 [3]: > 30 µM | selectivity ratio at 20 min [3]: > 80 | EC50 [4]: > 30 µM | selectivity ratio at 20 min [4]: > 80 | EC50 [5]: > 30 µM | Fold selectivity (Tl+), KCNQ3 ([5]; versus KCNQ2, Tl+ flux assay): >80 fold | Fold selectivity (Tl+), KCNQ4 [6]: 6.7 fold | EC50 [7]: > 30 µM | Fold selectivity (Tl+), KCNQ5 ([7]; versus KCNQ2, Tl+ flux assay): >80 fold | EC50 [8]: > 10 µM | Fold selectivity (Tl+), Kir2.1 ([8]; versus KCNQ2, Tl+ flux assay): >27 fold | EC50 [9]: > 30 µM | selectivity ratio at 3 min ([9]; pH 7.4): > 80 | EC50 [10]: > 30 µM | selectivity ratio at 3 min ([10]; pH 7.4): > 80 | EC50 [11]: 0.37 µM | Fold selectivity (IW), KCNQ2/3 ([11]; versus KCNQ2, IonWorks): 1 fold | Fold selectivity (IW), KCNQ4 [12]: 1.4 fold | EC50 [13]: > 10 µM | selectivity ratio ([13]; human): > 28 | IC50 [14]: > 30 µM | IC50 [15]: > 30 µM | IC50 [16]: > 30 µM | IC50 [17]: > 30 µM | concentration at 1 h ([18]; brain): 476 nM | concentration at 1 h ([18]; plasma): 1260 nM | inhibition of radio ligand binding, panel of 68 GPCRs, ion channels and transporters [19]: ≤ 50%
